Assay results taken from ChEMBL document CHEMBL1141576, “Design of new potent and selective secretory phospholipase A2 inhibitors. Part 5: synthesis and biological activity of 1-alkyl-4-[4,5-dihydro-1,2,4-[4H]-oxadiazol-5-one-3-ylmethylbenz-4'-yl(oyl)] piperazines” (Bioorg Med Chem, 2008).

How the values were obtained:
[1] = target: Phospholipase A2, major isoenzyme (Sus scrofa, UniProt P00592); experiment: Inhibition of pig pancreatic PLA2 by fluorometric assay
How it was run: (§1)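 Fluorimetric PLA2 assay after Radvanyi et al. Enzymes were secretory human recombinant group II PLA2 and secretory porcine pancreatic group I PLA2. Concentration of the fluorescent substrate determined by UV spectrometry in a quartz cell. Values reported as IC50.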

[2] = Lipophilicity, log P of the compound; format: physicochemical; details: octanol/water
How it was run: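 logP of the free base calculated with Rekker's hydrophobic fragmental constants method.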

[3] = target: T1, Phospholipase A2, membrane associated (Homo sapiens, UniProt P14555); experiment: Inhibition of human recombinant PLA2 by fluorometric assay; how it was run: as §1
T1 sequence (P14555 whole entry): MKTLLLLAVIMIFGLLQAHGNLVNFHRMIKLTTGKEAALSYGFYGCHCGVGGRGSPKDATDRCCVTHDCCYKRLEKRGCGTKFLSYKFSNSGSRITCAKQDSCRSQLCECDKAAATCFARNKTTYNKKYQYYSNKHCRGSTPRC

[4] = tested on: Mus musculus; experiment: Antiinflammatory activity against croton oil-induced ear edema in mouse at 1 mg/ear; format: functional
How it was run: (§2)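 Mice, anaesthetized. Test compound applied locally to inner surface of ear (or given per os); 1 h later croton oil applied to the ear to induce edema. 5 h after croton oil, edematous tissue punched out with a gimlet and compared with tissue from a control site to calculate percent inhibition. Results reported as mean of the animals tested, with number of experiments.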

[5] = tested on: Rattus norvegicus; experiment: Inhibition of carrageenan-induced hind paw edema in rat assessed as decrease in paw volume at 10 mg/kg, po after 5 hrs; format: functional; design: scale not given: the % may be the effect or the level left
How it was run: (§3)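 Rats. Compound given ip or orally 1 h before carrageenan injection into the hind leg; doses 5, 10 and 20 mg/kg. Indomethacin used as positive control. Edema volume measured at 0, 3 and 5 h after carrageenan.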

[6] = tested on: Rattus norvegicus; experiment: Inhibition of carrageenan-induced hind paw edema in rat assessed as decrease in paw volume at 10 mg/kg; format: functional; design: scale not given: the % may be the effect or the level left; how it was run: as §3
[7] = tested on: Mus musculus; experiment: Antiinflammatory activity against croton oil-induced ear edema in mouse at 0.5 mg/ear; format: functional; how it was run: as §2

Phospholipase A2, major isoenzyme, sequence (P00592 whole entry): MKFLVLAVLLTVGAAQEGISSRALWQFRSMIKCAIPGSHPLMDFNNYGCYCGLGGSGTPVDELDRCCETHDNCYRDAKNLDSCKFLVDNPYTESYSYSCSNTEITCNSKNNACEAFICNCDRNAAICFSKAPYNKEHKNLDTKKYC

In the case of CCCCCCCCCCCCCCOc1ccc(Cc2noc(=O)[nH]2)cc1, the IC50 [1] is reported as > 100 µM.

With CCCCCCCCCCCCCCN1CCN(C(=O)c2ccc(CCc3nc(=O)o[nH]3)cc2)CC1 the IC50 [1] was > 100 µM, the logP ([2]; read-out: LogP) was 6.3 and the IC50 [3] was 18.7 µM.

For CCCCCCCCCCCCCCCCN1CCN(c2ccc(Cc3noc(=O)[nH]3)cc2)CC1, the IC50 [1] was > 100 µM, the logP ([2]; read-out: LogP) was 6.98 and the IC50 [3] was 3.5 µM.

For CCCCCCCCCCCCCCCCCCN1CCN(c2ccc(Cc3noc(=O)[nH]3)cc2)CC1, the IC50 [1] was > 100 µM and the logP ([2]; read-out: LogP) was 8.02.

For CCCCCCCCCCCCCCCCCCN1CCN(C(=O)c2ccc(-c3noc(=O)[nH]3)cc2)CC1, the IC50 [1] was > 100 µM, the logP ([2]; read-out: LogP) was 7.56 and the IC50 [3] was 1.1 µM.

For CCCCCCCCCCCCCCN1CCN(C(=O)c2ccc(CCCc3noc(=O)[nH]3)cc2)CC1, the IC50 [1] was > 100 µM, the logP ([2]; read-out: LogP) was 6.81 and the IC50 [3] was 5.3 µM.

In the case of CCCCCCCCCCCCCCCCCCN1CCN(Cc2ccc(-c3noc(=O)[nH]3)cc2)CC1, the IC50 [1] is reported as > 100 µM, the logP ([2]; read-out: LogP) is reported as 7.37 and the IC50 [3] is reported as 5.08 µM.

With CCCCCCCCCCCCCCCCCCN1CCN(C(=O)c2ccc(Cc3noc(=O)[nH]3)cc2)CC1 the IC50 [1] was > 100 µM, the logP ([2]; read-out: LogP) was 7.86 and the IC50 [3] was 0.8 µM.

With CCCCCCCCCCCCCCCCN1CCN(Cc2ccc(-c3noc(=O)[nH]3)cc2)CC1 the IC50 [1] was > 100 µM, the logP ([2]; read-out: LogP) was 6.34 and the IC50 [3] was > 100 µM.

In the case of CCCCCCCCCCCCCCCCCCCCN1CCN(C(=O)c2ccc(Cc3noc(=O)[nH]3)cc2)CC1, the IC50 [1] is reported as > 100 µM, the logP ([2]; read-out: LogP) is reported as 8.89 and the IC50 [3] is reported as 0.1 µM.

For CCCCCCCCCCCCCCN1CCN(C(=O)c2ccc(Cc3noc(=O)[nH]3)cc2)CC1, the Activity [4] was 47.83%, the IC50 [1] was > 100 µM and the logP ([2]; read-out: LogP) was 5.78. It also gave an Activity [5] of 65% and an IC50 [3] of 9 µM.

With CCCCCCCCCCCCCCN1CCN(Cc2ccc(-c3nc(=O)o[nH]3)cc2)CC1 the IC50 [1] was > 100 µM, the logP ([2]; read-out: LogP) was 5.3 and the IC50 [3] was > 100 µM.

For CCCCCCCCCCCCCCCCN1CCN(C(=O)c2ccc(-c3nc(=O)o[nH]3)cc2)CC1, the IC50 [1] was > 100 µM, the logP ([2]; read-out: LogP) was 6.53 and the IC50 [3] was > 100 µM.

With CCCCCCCCCCCCCCN1CCN(C(=O)c2ccc(-c3nc(=O)o[nH]3)cc2)CC1 the IC50 [1] was > 100 µM, the logP ([2]; read-out: LogP) was 5.48 and the IC50 [3] was > 100 µM.

With CCCCCCCCCCCCCCN1CCN(Cc2ccc(Cc3noc(=O)[nH]3)cc2)CC1 the Activity [4] was 51.45%, the Activity [6] was 79% and the IC50 [1] was > 100 µM. The logP ([2]; read-out: LogP) was 5.59 and the IC50 [3] was > 10 µM.

With CCCCCCCCCCCCCCCCN1CCN(Cc2ccc(Cc3noc(=O)[nH]3)cc2)CC1 the IC50 [1] was > 100 µM, the logP ([2]; read-out: LogP) was 6.63 and the IC50 [3] was 10 µM.

In the case of CCCCCCCCCCCCCCN1CCN(c2ccc(Cc3nc(=O)o[nH]3)cc2)CC1, the IC50 [1] is reported as > 100 µM, the logP ([2]; read-out: LogP) is reported as 5.95 and the IC50 [3] is reported as 4.5 µM.

With CCCCCCCCCCCCCCCCCCCCCCN1CCN(C(=O)c2ccc(Cc3noc(=O)[nH]3)cc2)CC1 the IC50 [1] was > 100 µM, the logP [2] was 9.932 and the IC50 [3] was 0.1 µM.

In the case of CCCCCCCCCCCCCCCCN1CCN(C(=O)c2ccc(Cc3nc(=O)o[nH]3)cc2)CC1, the IC50 [1] is reported as > 100 µM, the logP ([2]; read-out: LogP) is reported as 6.81 and the IC50 [3] is reported as 4 µM.

In the case of CCCCCCCCCCCCCCCCCCN1CCN(Cc2ccc(Cc3nc(=O)o[nH]3)cc2)CC1, the IC50 [1] is reported as > 100 µM, the logP ([2]; read-out: LogP) is reported as 7.67 and the IC50 [3] is reported as 2.2 µM.

With COc1ccc2c(c1)c(CC(=O)O)c(C)n2C(=O)c1ccc(Cl)cc1 [INDOMETHACIN] the Activity [6] was 73%, the Activity [7] was 43.11% and the Activity [5] was 16%.
